According to ChEMBL document CHEMBL4673184, “Synthesis and biological evaluation of S-lipidated lipopeptides of a connexin 43 channel inhibitory peptide” (RSC Med Chem, 2020):
The source made the active and inactive calls. The calls are words filed in the database; no cut-off is given here. Where a SMILES comes first, the peptide text is derived from it. [ ]: non-standard residue; d: D form. The star is where a group is joined. Ethyl(2-stearoyloxy) = CCCCCCCCCCCCCCCCCC(=O)OCC*; Ethyl(2-palmitoyloxy) = CCCCCCCCCCCCCCCC(=O)OCC*; CH2CH2OBz(4-tBu) = CC(C)(C)c1ccc(C(=O)OCC*)cc1; Ethyl(2-decanoyloxy) = CCCCCCCCCC(=O)OCC*; Ethyl(2-butanoyloxy) = CCCC(=O)OCC*; Ethyl(2-OPiv) = CC(C)(C)C(=O)OCC*; Mpa = O=C(O)CCS

Columns and labels:
[1] = biological target: Gap junction alpha-1 protein (Homo sapiens) (UniProt P17302); assay: Inhibition of Cx43 in hypoxic-acidic ion-shifted ringers solution-induced human cerebral microvascular endothelial cell model of ischaemic injury assessed as ATP release at 10 uM measured after 2 hrs by luciferin-luciferase based luminescence assay relative to control; set-up: scale not given: the % may be the effect or the level left
How it was run: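 hCMVEC (passages 8-17) seeded at 2 x 10^6/well on collagen-I (1 µg/cm²) and grown 48 h to a confluent monolayer. Washed in NR, then exposed 2 h in HAIR (pH 6.6, N₂-bubbled, low Ca²⁺, K-gluconate/NMDG) containing peptide at 10 µM. Supernatant diluted 1:10 in firefly luciferase mix and read at 560 nm against an ATP standard (0-50 nM). Expressed as % of HAIR-only, mean of n=3.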

[2] = Stability in rat plasma assessed as half life at 150 ug/l measured up to 60 mins by HPLC analysis; type: ADME, cell-free
How it was run: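 Peptide from a 20 mg/L water stock incubated in 25% rat serum (v/v) in PBS pH 7.4 at a final 150 μg/L, 37 °C. Samples taken at 0-60 min and quenched with MeCN plus 15% TCA, held overnight at 4 °C, then centrifuged. Remaining peptide measured by C18 RP-HPLC peak area at 210 nm relative to t=0. Run in triplicate.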

Gap junction alpha-1 protein (Homo sapiens), sequence (P17302 whole entry): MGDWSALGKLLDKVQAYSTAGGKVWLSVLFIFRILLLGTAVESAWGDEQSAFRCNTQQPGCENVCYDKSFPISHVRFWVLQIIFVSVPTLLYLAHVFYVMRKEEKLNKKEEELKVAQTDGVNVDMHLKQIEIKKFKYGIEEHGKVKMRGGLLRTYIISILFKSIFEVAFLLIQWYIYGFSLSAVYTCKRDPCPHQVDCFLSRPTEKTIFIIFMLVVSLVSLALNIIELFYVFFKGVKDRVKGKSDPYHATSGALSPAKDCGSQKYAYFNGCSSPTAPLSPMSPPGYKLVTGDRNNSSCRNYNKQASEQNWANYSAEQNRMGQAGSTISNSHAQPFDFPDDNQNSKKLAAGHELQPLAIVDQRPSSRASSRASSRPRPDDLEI

Row | half-life at 150 ug/l [2] [min] | SMILES | Activity [1]
1 | – | CC(C)C[C@H](NC(=O)[C@H](Cc1ccccc1)NC(=O)[C@H](CS)NC(=O)[C@H](CC(=O)O)NC(=O)[C@@H](N)C(C)C)C(=O)N[C@@H](CO)C(=O)N[C@@H](CCCNC(=N)N)C(=O)N1CCC[C@H]1C(=O)N[C@H](C(=O)N[C@@H](CCC(=O)O)C(=O)N[C@@H](CCCCN)C(=O)N[C@@H](CSCCOC(=O)c1ccc(C(C)(C)C)cc1)C(=O)O)[C@@H](C)O (H-VDCFLSRPTEKC(CH2CH2OBz(4-tBu))-OH) | inactive
2 | – | CC(C)C[C@H](NC(=O)[C@H](Cc1ccccc1)NC(=O)[C@H](CS)NC(=O)[C@H](CC(=O)O)NC(=O)[C@@H](N)C(C)C)C(=O)N[C@@H](CO)C(=O)N[C@@H](CCCNC(=N)N)C(=O)N1CCC[C@H]1C(=O)N[C@H](C(=O)N[C@@H](CCC(=O)O)C(=O)N[C@@H](CCCCN)C(=O)N[C@@H](CSCCOC(=O)C(C)(C)C)C(=O)O)[C@@H](C)O (H-VDCFLSRPTEKC(Ethyl(2-OPiv))-OH) | inactive
3 | – | CCCC(=O)OCCSC[C@H](NC(=O)[C@H](CCCCN)NC(=O)[C@H](CCC(=O)O)NC(=O)[C@@H](NC(=O)[C@@H]1CCCN1C(=O)[C@H](CCCNC(=N)N)NC(=O)[C@H](CO)NC(=O)[C@H](CC(C)C)NC(=O)[C@H](Cc1ccccc1)NC(=O)[C@H](CS)NC(=O)[C@H](CC(=O)O)NC(=O)[C@@H](N)C(C)C)[C@@H](C)O)C(=O)O (H-VDCFLSRPTEKC(Ethyl(2-butanoyloxy))-OH) | inactive
4 | – | CCCCCCCCCC(=O)OCCSC[C@H](NC(=O)[C@H](CCCCN)NC(=O)[C@H](CCC(=O)O)NC(=O)[C@@H](NC(=O)[C@@H]1CCCN1C(=O)[C@H](CCCNC(=N)N)NC(=O)[C@H](CO)NC(=O)[C@H](CC(C)C)NC(=O)[C@H](Cc1ccccc1)NC(=O)[C@H](CS)NC(=O)[C@H](CC(=O)O)NC(=O)[C@@H](N)C(C)C)[C@@H](C)O)C(=O)O (H-VDCFLSRPTEKC(Ethyl(2-decanoyloxy))-OH) | inactive
5 | – | CCCCCCCCCCCCCCCC(=O)OCCSC[C@H](NC(=O)[C@H](CCCCN)NC(=O)[C@H](CCC(=O)O)NC(=O)[C@@H](NC(=O)[C@@H]1CCCN1C(=O)[C@H](CCCNC(=N)N)NC(=O)[C@H](CO)NC(=O)[C@H](CC(C)C)NC(=O)[C@H](Cc1ccccc1)NC(=O)[C@H](CS)NC(=O)[C@H](CC(=O)O)NC(=O)[C@@H](N)C(C)C)[C@@H](C)O)C(=O)O (H-VDCFLSRPTEKC(Ethyl(2-palmitoyloxy))-OH) | 131%
6 | – | CCCCCCCCCCCCCCCCCC(=O)OCCSC[C@H](NC(=O)[C@H](CCCCN)NC(=O)[C@H](CCC(=O)O)NC(=O)[C@@H](NC(=O)[C@@H]1CCCN1C(=O)[C@H](CCCNC(=N)N)NC(=O)[C@H](CO)NC(=O)[C@H](CC(C)C)NC(=O)[C@H](Cc1ccccc1)NC(=O)[C@H](CS)NC(=O)[C@H](CC(=O)O)NC(=O)[C@@H](N)C(C)C)[C@@H](C)O)C(=O)O (H-VDCFLSRPTEKC(Ethyl(2-stearoyloxy))-OH) | 129%
7 | 5 | CC(C)C[C@H](NC(=O)[C@H](Cc1ccccc1)NC(=O)[C@H](CS)NC(=O)[C@H](CC(=O)O)NC(=O)[C@@H](N)C(C)C)C(=O)N[C@@H](CO)C(=O)N[C@@H](CCCNC(=N)N)C(=O)N1CCC[C@H]1C(=O)N[C@H](C(=O)N[C@@H](CCC(=O)O)C(=O)N[C@@H](CCCCN)C(=O)N[C@H](C(=O)O)[C@@H](C)O)[C@@H](C)O (H-VDCFLSRPTEKT-OH) | 53.8%
8 | – | CC(C)C[C@H](NC(=O)[C@H](Cc1ccccc1)NC(=O)[C@H](CS)NC(=O)[C@H](CC(=O)O)NC(=O)[C@@H](NC(=O)CCSCCOC(=O)c1ccc(C(C)(C)C)cc1)C(C)C)C(=O)N[C@@H](CO)C(=O)N[C@@H](CCCNC(=N)N)C(=O)N1CCC[C@H]1C(=O)N[C@H](C(=O)N[C@@H](CCC(=O)O)C(=O)N[C@@H](CCCCN)C(=O)N[C@H](C(=O)O)[C@@H](C)O)[C@@H](C)O ([Mpa](CH2CH2OBz(4-tBu))VDCFLSRPTEKT-OH) | inactive
9 | – | CC(C)C[C@H](NC(=O)[C@H](Cc1ccccc1)NC(=O)[C@H](CS)NC(=O)[C@H](CC(=O)O)NC(=O)[C@@H](NC(=O)CCSCCOC(=O)C(C)(C)C)C(C)C)C(=O)N[C@@H](CO)C(=O)N[C@@H](CCCNC(=N)N)C(=O)N1CCC[C@H]1C(=O)N[C@H](C(=O)N[C@@H](CCC(=O)O)C(=O)N[C@@H](CCCCN)C(=O)N[C@H](C(=O)O)[C@@H](C)O)[C@@H](C)O ([Mpa](Ethyl(2-OPiv))VDCFLSRPTEKT-OH) | inactive
10 | – | CCCC(=O)OCCSCCC(=O)N[C@H](C(=O)N[C@@H](CC(=O)O)C(=O)N[C@@H](CS)C(=O)N[C@@H](Cc1ccccc1)C(=O)N[C@@H](CC(C)C)C(=O)N[C@@H](CO)C(=O)N[C@@H](CCCNC(=N)N)C(=O)N1CCC[C@H]1C(=O)N[C@H](C(=O)N[C@@H](CCC(=O)O)C(=O)N[C@@H](CCCCN)C(=O)N[C@H](C(=O)O)[C@@H](C)O)[C@@H](C)O)C(C)C ([Mpa](Ethyl(2-butanoyloxy))VDCFLSRPTEKT-OH) | 28.8%
11 | – | CCCCCCCCCC(=O)OCCSCCC(=O)N[C@H](C(=O)N[C@@H](CC(=O)O)C(=O)N[C@@H](CS)C(=O)N[C@@H](Cc1ccccc1)C(=O)N[C@@H](CC(C)C)C(=O)N[C@@H](CO)C(=O)N[C@@H](CCCNC(=N)N)C(=O)N1CCC[C@H]1C(=O)N[C@H](C(=O)N[C@@H](CCC(=O)O)C(=O)N[C@@H](CCCCN)C(=O)N[C@H](C(=O)O)[C@@H](C)O)[C@@H](C)O)C(C)C ([Mpa](Ethyl(2-decanoyloxy))VDCFLSRPTEKT-OH) | inactive
12 | – | CCCCCCCCCCCCCCCC(=O)OCCSCCC(=O)N[C@H](C(=O)N[C@@H](CC(=O)O)C(=O)N[C@@H](CS)C(=O)N[C@@H](Cc1ccccc1)C(=O)N[C@@H](CC(C)C)C(=O)N[C@@H](CO)C(=O)N[C@@H](CCCNC(=N)N)C(=O)N1CCC[C@H]1C(=O)N[C@H](C(=O)N[C@@H](CCC(=O)O)C(=O)N[C@@H](CCCCN)C(=O)N[C@H](C(=O)O)[C@@H](C)O)[C@@H](C)O)C(C)C ([Mpa](Ethyl(2-palmitoyloxy))VDCFLSRPTEKT-OH) | inactive
13 | – | CCCCCCCCCCCCCCCCCC(=O)OCCSCCC(=O)N[C@H](C(=O)N[C@@H](CC(=O)O)C(=O)N[C@@H](CS)C(=O)N[C@@H](Cc1ccccc1)C(=O)N[C@@H](CC(C)C)C(=O)N[C@@H](CO)C(=O)N[C@@H](CCCNC(=N)N)C(=O)N1CCC[C@H]1C(=O)N[C@H](C(=O)N[C@@H](CCC(=O)O)C(=O)N[C@@H](CCCCN)C(=O)N[C@H](C(=O)O)[C@@H](C)O)[C@@H](C)O)C(C)C ([Mpa](Ethyl(2-stearoyloxy))VDCFLSRPTEKT-OH) | inactive
